Active and inactive are the calls of the source. The calls are words filed in the database; no cut-off is given here.
Columns and labels:
MCF7 [1] = experiment: Induction of apoptosis in human MCF7 cells assessed as increase in E-cadherin expression at 1 to 2 uM after 48 hrs by FACS analysis; assay type: functional, cell-based
Summary of the method: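 MCF-7 seeded at 5 × 10⁴/cm² and treated at 24 h with 1 or 2 µM compound for 48 h. Labelled with fluorochrome-conjugated anti-E-cadherin or anti-β-catenin antibody for 30 min at 4 °C in the dark, washed in PBS. Mean fluorescence intensity measured by FACScan flow cytometry.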

MCF7 [2] = experiment: Induction of apoptosis in human MCF7 cells assessed as reduction in cyclin D1 protein expression at 2 uM after 4 hrs by Western blotting analysis relative to control; assay type: functional; design: scale not given: the % may be the effect or the level left
Summary of the method: (§1)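 MCF-7 seeded at 5 × 10⁴/cm² and exposed at 24 h to 2 µM compound for 0, 4, 8, 16 and 24 h. Lysates separated on 12% SDS gels, transferred to nitrocellulose, blocked in 5% milk. Primary antibodies applied overnight at 4 °C, then secondary 1 h at room temperature. Detection by ECL chemiluminescence with β-actin as loading reference.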

MCF7 [3] = experiment: Cytotoxicity against human MCF7 cells assessed as reduction in cell viability at 3 uM after 3 days by SRB assay relative to control; assay type: functional
Summary of the method: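 MCF-7 seeded at high density (5 × 10⁴/cm²) and treated at 24 h with compound for 3 days, with or without 20 mM NAC. Viable cells quantified by sulforhodamine B staining, OD 492 nm. Viability reduction expressed versus untreated controls.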

MCF7 [4] = experiment: Cell cycle arrest in human MCF7 cells assessed as accumulation at […] phase at 1 uM after 48 hrs by propidium iodide/RNAse staining-based FACS analysis (reference value: 8.02 %); assay type: functional
MCF7 [5] = experiment: Cell cycle arrest in human MCF7 cells assessed as accumulation at G0-G1 phase after 24 hrs by propidium iodide/RNAse staining-based FACS analysis; assay type: functional
[6] = Therapeutic index, ratio of IC50 for human MCF10A cells to IC50 for human MDA-MB-231 cells; assay type: cell-based, MCF-10A; details: MCF10A cells versus MDA-MB-231 cells, read-out: Ratio IC50
MCF7 [7] = experiment: Cell cycle arrest in human MCF7 cells assessed as accumulation at G0-G1 phase at 1 uM after 24 hrs by propidium iodide/RNAse staining-based FACS analysis (reference value: 42.34 %); assay type: functional
MCF7 [8] = experiment: Induction of apoptosis in human MCF7 cells assessed as reduction in c-myc expression at 2 uM after 16 hrs by Western blotting analysis relative to control; assay type: functional; design: scale not given: the % may be the effect or the level left; summary of the method: as §1
MCF7 [9] = experiment: Induction of apoptosis in human MCF7 cells assessed as increase in phosphorylated p53 level at 2 uM after 4 to 24 hrs by Western blotting analysis relative to control; assay type: functional, cell-based; summary of the method: as §1

Question: Which results are given for `C=C1CC[C@@H]2[C@](C)(CCC[C@]2(C)C(=O)OC)[C@H]1Cc1c(C)ccc2c1C(=O)C=CC2=O`?
Answer: Activity (MCF7 [1]): Active; Activity (MCF7 [2]): 80%; viability (MCF7 [3]): 23.26%; Activity (MCF7 [4]): 15.56%; Activity (MCF7 [5]): Dose-dependent effect; selectivity ratio [6]: 6.85; Activity (MCF7 [7]): 51.4%; Activity (MCF7 [8]): 50%; Activity (MCF7 [9]): Active

From ChEMBL document CHEMBL3259621, “Novel merosesquiterpene exerts a potent antitumor activity against breast cancer cells in vitro and in vivo” (Eur J Med Chem, 2014)
